pIC50: −log10 of the molar value.
Assays:
[1] = system: Schistosoma mansoni; assay: Antischistosomal activity against Schistosoma mansoni NTS incubated for 72 hrs; type: functional, organism-based
How it was run: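 NTS from mechanically transformed cercariae (Liberian strain), 100 per well in Medium 199 + 5% iFCS, penicillin/streptomycin, preincubated 12–24 h at 37°C, 5% CO2. Exposed to 0.37–90 μg/ml (threefold steps) for 72 h. Scored microscopically on a viability scale (death, motility, morphology). DMSO control; duplicates, at least three experiments; IC50 from viability scores.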

[2] = system: Schistosoma mansoni; assay: Antischistosomal activity against adult Schistosoma mansoni schistosomes incubated for 72 hrs; type: functional, organism-based
[3] = system: L6; assay: Cytotoxicity against rat L6 cells incubated for […] hrs by Alamar blue assay; type: cell-based
[4] = Selectivity index, ratio of IC50 for rat L6 cells to IC50 for adult Schistosoma mansoni schistosomes
How it was run: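 Ratio of L6 IC50 to adult S. mansoni IC50, both from the assays above.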

[5] = system: Schistosoma mansoni; assay: Antischistosomal activity against adult Schistosoma mansoni infected NMRI mouse adult infection model assessed as reduction in total worm burden at 400 mg/kg administered as single dose starting from 49 days post infection; type: functional; design: scale not given: the % may be the effect or the level left
How it was run: (§1)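 Mice infected subcutaneously with ~100 S. mansoni cercariae (Liberian strain). At day 49 post infection, groups of 4 NMRI mice received a single oral 400 mg/kg dose; 8–10 untreated controls. Total and female worm burden reductions calculated against untreated controls.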

[6] = system: Schistosoma mansoni; assay: Antischistosomal activity against adult Schistosoma mansoni infected NMRI mouse adult infection model assessed as reduction in female worm burden at 400 mg/kg administered as single dose starting from 49 days post infection; type: functional; design: scale not given: the % may be the effect or the level left; how it was run: as §1
[7] = system: Schistosoma mansoni; assay: Antischistosomal activity against adult Schistosoma mansoni schistosomes incubated for 72 hrs in presence of 120 uM Fe(3)-hemin; type: functional, organism-based
How it was run: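 Adult worm motility assay in RPMI 1640 + 5% iFCS at 1.1–30 μg/ml. Fe(III)-hemin held at 120 μM final throughout exposure; hemin stock 1.5 mM in dilute NaOH/PBS pH 7.4. Motility scored, IC50 determined at 72 h. At least three experiments.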

[8] = system: HeLa; assay: Cytotoxicity against human HeLa cells incubated for 48 hrs by resazurin dye reduction assay; type: cell-based
[9] = system: MRC5; assay: Cytotoxicity against human MRC5 cells incubated for 48 hrs by resazurin dye reduction assay; type: cell-based; conditions: MRC5, 48 h
[10] = Selectivity index, ratio of IC50 for human MRC5 cells to IC50 for human HeLa cells; type: cell-based; conditions: MRC5 cells versus HeLa cells, read-out: Ratio IC50
[11] = system: Schistosoma mansoni; assay: Antischistosomal activity against adult Schistosoma mansoni infected NMRI mouse juvenile infection model assessed as reduction in total worm burden at 400 mg/kg administered as single dose starting from 21 days post infection; type: functional; design: scale not given: the % may be the effect or the level left
How it was run: (§2)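 Juvenile model: NMRI mice infected with ~100 cercariae were given a single oral 400 mg/kg dose on day 21 post infection. Dissected four weeks after treatment, worms sexed and counted. Total and female burden reductions calculated against untreated controls.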

[12] = system: Schistosoma mansoni; assay: Antischistosomal activity against adult Schistosoma mansoni infected NMRI mouse juvenile infection model assessed as reduction in female worm burden at 400 mg/kg administered as single dose starting from 21 days post infection; type: functional; design: scale not given: the % may be the effect or the level left; how it was run: as §2

| Structure (SMILES) | pIC50 [1] | pIC50 [2] | also measured |
| --- | --- | --- | --- |
| C[C@]12OO[C@](C)(OO1)C2CCC(=O)N1CCCCCC1 (stereo not given in full) | 5.26 | 4.30 |  |
| C[C@]12OO[C@](C)(OO1)C2CCC(=O)NCCc1ccccc1 (stereo not given in full) | 5.21 | 4.18 |  |
| C[C@]12OO[C@](C)(OO1)C2CCC(=O)N1CCCCC1 (stereo not given in full) | 5.18 | < 3.96 |  |
| CC(c1ccc2ccccc2c1)C1[C@]2(C)OO[C@@]1(C)OO2 (stereo not given in full) | 5.15 | 4.45 |  |
| C[C@]12OO[C@](C)(OO1)C2CCC(=O)NC1CCCCC1 (stereo not given in full) | 5.05 | 4.18 |  |
| C[C@]12OO[C@](C)(OO1)C2CCC(=O)N1CCOCC1 (stereo not given in full) | 4.97 | 4.43 |  |
| C[C@]12OO[C@](C)(OO1)C2CCC(=O)NCc1ccccc1 (stereo not given in full) | 4.96 | < 3.99 |  |
| CCOC(=O)CNC(=O)CCC1[C@]2(C)OO[C@@]1(C)OO2 (stereo not given in full) | 4.93 | < 3.98 |  |
| C[C@]12OO[C@](C)(OO1)C2CCC(=O)N1CCCC1 (stereo not given in full) | 4.86 | < 3.93 |  |
| CC(C)NC(=O)CCC1[C@]2(C)OO[C@@]1(C)OO2 (stereo not given in full) | 4.59 |  |  |
| CC12CCC3[C@@](C)(OO[C@]3(c3ccc(Br)cc3)O1)O2 | 5.77 | 5.06 | pIC50 [3]: 5.09; Ratio IC50 [4]: 0.9; Activity [5]: 31.3%; Activity [6]: 36.4% |
| CCOC(=O)CCC12CCC3(C)O[C@]1(C)OO[C@]2(C)O3 | 5.46 | < 3.98 | pIC50 [7]: 4.04 |
| Cc1ccc(CC23CCC4(C)O[C@]2(C)OO[C@]3(C)O4)cc1 | 5.35 | < 3.99 | pIC50 [7]: 4.87; pIC50 [3]: < 3.99; Ratio IC50 [4]: >7.7; Activity [5]: 0%; Activity [6]: 0% |
| C#CCC12CCC3(C)O[C@]1(C)OO[C@]2(C)O3 | 5.09 | 4.08 |  |
| CC12CCC3(Cc4ccc([N+](=O)[O-])cc4)[C@@](C)(OO[C@]3(C)O1)O2 | 5.05 | 4.91 | pIC50 [3]: < 4.03; Ratio IC50 [4]: >7.6; Activity [5]: 4.7%; Activity [6]: 9.6% |
| CC12CCC3[C@@](C)(OO[C@]3(C)O1)O2 | 5.05 | 4.72 |  |
| CC12CCC3[C@@](C)(OO[C@]3(c3ccccc3)O1)O2 | 5.03 | 5.11 | pIC50 [3]: 4.99; Ratio IC50 [4]: 1.3; Activity [5]: 6.5%; Activity [6]: 15.2% |
| CC12CCC3(Cc4ccccc4)[C@@](C)(OO[C@]3(C)O1)O2 | 4.87 | < 3.96 |  |
| COc1ccc([C@]23OO[C@@]4(C)OC(C)(CCC42)O3)cc1 | 4.84 | 4.93 | pIC50 [3]: 4.23; Ratio IC50 [4]: 4.9; pIC50 [8]: 5.22; pIC50 [9]: 4.91; selectivity ratio [10]: 2; Activity [5]: 82.8%; Activity [6]: 82.9%; Activity [11]: 18.9%; Activity [12]: 27.3% |
| C=CCC12CCC3(C)O[C@]1(C)OO[C@]2(C)O3 | 4.81 |  |  |
| CC12CCC3[C@@](C)(OO[C@]3(c3ccc(Cl)cc3)O1)O2 | 4.80 |  |  |
| CCCCC12CCC3(C)O[C@]1(C)OO[C@]2(C)O3 | 4.65 |  |  |
| CC12CCC3(CC4CO4)[C@@](C)(OO[C@]3(C)O1)O2 (stereo not given in full) | 4.65 |  |  |
| Cc1ccc([C@]23OO[C@@]4(C)OC(C)(CCC42)O3)cc1 | 4.34 |  |  |
| CC12CCC3(C)[C@@](C)(OO[C@]3(C)O1)O2 | 3.74 |  |  |
| CC12CCC3(CCC(=O)NC45CC6CC(CC(C6)C4)C5)[C@@](C)(OO[C@]3(C)O1)O2 | 3.67 |  |  |
| CC12CCC3(CCC(=O)N4CCOCC4)[C@@](C)(OO[C@]3(C)O1)O2 | < 3.54 |  |  |
| CC12CCC3(CCC(=O)O)[C@@](C)(OO[C@]3(C)O1)O2 | < 3.46 |  |  |

| Structure (SMILES) | pIC50 [1] | pIC50 [2] | also measured |
| --- | --- | --- | --- |
| CC12CCC3(CCC#N)[C@@](C)(OO[C@]3(C)O1)O2 | < 3.42 |  |  |
| C1COC(OOC23CC4CC(CC(C4)C2)C3)C1 (stereo not given) | < 3.90 |  |  |
| CCOC(=O)CCC(OOC(C)(C)C)(C(C)=O)C(C)=O | < 3.98 |  |  |
| CC(=O)C(C)(OOC(C)(C)C)C(C)=O | < 3.10 |  |  |
| CCOC(=O)C(Cc1ccccc1)(OOC(C)(C)C)C(C)=O (stereo not given) | 4.82 |  |  |
| CCCCC(OOC(C)(C)C)(C(C)=O)C(=O)OCC (stereo not given) | 4.58 |  |  |
| CCOC(=O)C(CCC#N)(OOC(C)(C)C)C(C)=O (stereo not given) | < 3.95 |  |  |
| CCOC(=O)C(Cc1ccccc1)(OOC(C)(C)C)C(=O)OCC | 4.84 | 4.23 |  |
| CCOC(=O)C(C#N)(Cc1ccc(Cl)cc1)OOC(C)(C)C (stereo not given) | 5.05 | < 3.90 |  |
| CCOC(=O)C(C#N)(CC(C)=O)OOC(C)(C)C (stereo not given) | 4.42 |  |  |
| C=CCC(C#N)(OOC(C)(C)C)C(=O)OCC (stereo not given) | 4.36 |  |  |
| CCOC(=O)C(C#N)(Cc1ccccc1)OOC(C)(C)C (stereo not given) | 4.17 |  |  |
| CC(C)(C)OOC(C#N)(C#N)Cc1ccc(Cl)cc1 | 5.41 | 4.71 | pIC50 [7]: 4.75 |
| CC(C)(C)OOC(C#N)(C#N)Cc1ccccc1 | 5.30 | 4.83 | pIC50 [3]: 4.00; Ratio IC50 [4]: 6.4; Activity [5]: 0%; Activity [6]: 0% |
| COc1ccc(CC(C#N)(C#N)OOC(C)(C)C)cc1 | 5.10 | 4.39 |  |
| CC(C)(C)OOC(C#N)(C#N)C1CCCC1 | 4.97 | 3.91 |  |
| CCOC(=O)CC(C)C(C#N)(C#N)OOC(C)(C)C (stereo not given) | 3.80 |  |  |
| CC(C)C(C#N)(C#N)OOC(C)(C)C | 3.53 |  |  |
| C[C@]12OO[C@](C)(OO1)C2C12CC3CC(CC(C3)C1)C2 (stereo not given in full) | 7.00 | 6.52 | pIC50 [3]: 5.77; Ratio IC50 [4]: 5.7; pIC50 [8]: 6.40; pIC50 [9]: 5.92; selectivity ratio [10]: 2; Activity [5]: 75.4%; Activity [6]: 77.8%; Activity [11]: 43.1%; Activity [12]: 50% |
| CC(c1ccc(Cl)cc1)C1[C@]2(C)OO[C@@]1(C)OO2 (stereo not given in full) | 6.40 | 4.45 | pIC50 [7]: 4.60 |
| Cc1ccc(C(C)C2[C@]3(C)OO[C@@]2(C)OO3)cc1 (stereo not given in full) | 6.22 | 4.51 | pIC50 [7]: 4.39 |
| C[C@]12OO[C@](C)(OO1)C2CCC(=O)NC12CC3CC(CC(C3)C1)C2 (stereo not given in full) | 6.10 | 4.48 | pIC50 [7]: 4.41 |
| CC(c1ccc(Br)cc1)C1[C@]2(C)OO[C@@]1(C)OO2 (stereo not given in full) | 6.00 | 4.47 | pIC50 [7]: 4.32 |
| CC(c1ccccc1)C1[C@]2(C)OO[C@@]1(C)OO2 (stereo not given in full) | 5.96 | 4.73 | pIC50 [7]: 4.89; pIC50 [3]: 5.66; Ratio IC50 [4]: 0.1; Activity [5]: 5%; Activity [6]: 4.6% |
| Cc1ccc(CC2[C@]3(C)OO[C@@]2(C)OO3)cc1 (stereo not given in full) | 5.92 | 4.40 | pIC50 [7]: < 3.90 |
| C[C@H]1[C@H](OC(=O)CCC(=O)O)O[C@@H]2O[C@@]3(C)CC[C@H]4[C@H](C)CC[C@@H]1[C@@]24OO3 [ARTESUNATE] | 5.30 | 4.41 | pIC50 [7]: 4.41; pIC50 [3]: 5.82; Ratio IC50 [4]: 0.04; pIC50 [8]: 5.49; pIC50 [9]: 5.17; selectivity ratio [10]: 2 |
| O=C(C1CCCCC1)N1CC(=O)N2CCc3ccccc3C2C1 (stereo not given) [PRAZIQUANTEL] | 5.66 |  | pIC50 [3]: < 4.02 |

— ChEMBL document CHEMBL2169849, “Identification of antischistosomal leads by evaluating bridged 1,2,4,5-tetraoxanes, alphaperoxides, and tricyclic monoperoxides” (J Med Chem, 2012)
